Laboratory results reported in ChEMBL document CHEMBL1157101, “A series of alpha-heterocyclic carboxaldehyde thiosemicarbazones inhibit topoisomerase IIalpha catalytic activity” (J Med Chem, 2010).
Calls of active or inactive are those of the source. The calls are words filed in the database; no cut-off is given here.

Experiments:
[1] = Antiproliferative activity against human MCF7/ADR cells after 72 hrs by sulforhodamine B assay; type: functional, cell-based; details: NCI/ADR-RES
Method in brief: (§1)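 Cells seeded and exposed in triplicate to graded compound concentrations for 72 h. Suspension cells read by MTT conversion to coloured product; adherent cells read by sulforhodamine B. IC50 (50% growth inhibition versus untreated control) derived by the Logit method.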

[2] = Antiproliferative activity against human K562/A02 cells after 72 hrs by sulforhodamine B assay; type: functional, cell-based; details: K562/A02, 72 h, in the assay text read “MTT assay” for “sulforhodamine B assay”; method in brief: as §1
[3] = system: K562; experiment: Antiproliferative activity against human K562 cells after 72 hrs by sulforhodamine B assay; type: functional, cell-based; details: K562, 72 h; method in brief: as §1
[4] = molecular target: DNA topoisomerase 2-alpha (Homo sapiens, UniProt P11388); experiment: Binding affinity to human topoisomerase 2 alpha ATPase domain in presence of ATP
Chain of DNA topoisomerase 2-alpha (P11388 whole entry, the tested form may be a part): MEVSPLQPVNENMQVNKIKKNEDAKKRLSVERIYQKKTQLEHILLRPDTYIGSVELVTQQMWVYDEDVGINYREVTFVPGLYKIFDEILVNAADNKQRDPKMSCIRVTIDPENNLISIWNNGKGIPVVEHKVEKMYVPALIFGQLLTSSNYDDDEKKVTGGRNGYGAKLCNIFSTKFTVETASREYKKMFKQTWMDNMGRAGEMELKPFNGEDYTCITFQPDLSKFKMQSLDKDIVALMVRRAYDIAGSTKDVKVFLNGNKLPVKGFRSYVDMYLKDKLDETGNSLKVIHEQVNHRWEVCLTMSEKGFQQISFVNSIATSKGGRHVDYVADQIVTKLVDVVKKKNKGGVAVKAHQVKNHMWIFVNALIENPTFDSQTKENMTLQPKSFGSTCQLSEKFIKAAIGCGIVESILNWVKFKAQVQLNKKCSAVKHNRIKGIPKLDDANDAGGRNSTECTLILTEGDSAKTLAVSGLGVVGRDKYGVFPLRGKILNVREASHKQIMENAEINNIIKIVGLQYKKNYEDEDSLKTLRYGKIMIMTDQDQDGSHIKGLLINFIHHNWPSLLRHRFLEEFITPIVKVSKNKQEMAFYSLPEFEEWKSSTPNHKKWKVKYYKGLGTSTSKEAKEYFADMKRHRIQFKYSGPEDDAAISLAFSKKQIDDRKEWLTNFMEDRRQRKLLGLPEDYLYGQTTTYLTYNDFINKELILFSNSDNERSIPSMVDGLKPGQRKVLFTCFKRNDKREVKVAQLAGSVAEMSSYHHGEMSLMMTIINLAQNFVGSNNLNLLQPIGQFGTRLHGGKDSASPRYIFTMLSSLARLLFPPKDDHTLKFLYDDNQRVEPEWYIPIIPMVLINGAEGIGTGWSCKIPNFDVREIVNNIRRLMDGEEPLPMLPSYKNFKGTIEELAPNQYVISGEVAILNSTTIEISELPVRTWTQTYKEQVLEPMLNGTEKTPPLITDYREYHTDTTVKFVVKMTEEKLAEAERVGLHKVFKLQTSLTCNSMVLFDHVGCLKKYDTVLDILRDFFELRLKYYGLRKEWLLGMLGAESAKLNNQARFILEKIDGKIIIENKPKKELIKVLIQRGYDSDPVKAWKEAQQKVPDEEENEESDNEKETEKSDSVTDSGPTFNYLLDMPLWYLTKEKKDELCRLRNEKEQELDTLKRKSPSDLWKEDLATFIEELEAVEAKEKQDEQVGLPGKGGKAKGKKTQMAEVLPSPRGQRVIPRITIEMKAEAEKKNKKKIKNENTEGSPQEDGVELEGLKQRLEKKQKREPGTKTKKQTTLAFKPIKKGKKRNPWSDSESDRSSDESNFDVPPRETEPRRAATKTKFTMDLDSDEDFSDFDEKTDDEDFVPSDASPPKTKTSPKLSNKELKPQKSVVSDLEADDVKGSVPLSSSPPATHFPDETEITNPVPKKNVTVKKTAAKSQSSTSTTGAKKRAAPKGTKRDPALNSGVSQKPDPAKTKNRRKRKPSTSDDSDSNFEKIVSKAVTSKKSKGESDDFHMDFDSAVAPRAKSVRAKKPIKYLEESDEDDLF
Method in brief: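 Surface plasmon resonance. Human Topo IIα ATPase domain immobilised on CM5 chips after activation of surface carboxyl groups. Serial compound dilutions flowed over the chip and sensorgrams recorded. KD obtained by steady-state affinity fitting.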

IC50 [3]: 60 nM
Activity [4]: inactive
SMILES: CN(C)C(=S)N/N=C/c1ccc2ccccc2n1
IC50 [1]: 200 nM
IC50 [2]: 60 nM
